Assay results taken from PMC4339263 (Health physics, 2015).
Several values for one entry are separate records, joined by “and”; a condition that tells them apart may be missing. Equal entries are not always repeated. Where two headings read alike, the source gives them in different places.

What was measured:
[1] = cited from earlier work; for stability constant (log K) of the americium complex: ref Ansoborlo et al., 2007
Ionization = format: physicochemical; details: 5 mM ligand in 0.15 M KCl
In short: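 The free ligand was titrated with acid and then with base. After each addition it was equilibrated for 30 s, and pH was then read on a glass electrode with an Ag/AgCl reference. Ligand integrity was checked afterwards by HPLC with charged aerosol detection. Constants were calculated from three replicates.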

[2] = Solvent extraction study of the Am; format: binding; details: for calculated formation constant (log K) of the ^241Am-ligand complex: calculated from lg β^cond and pKa values; for conditional stability constant (lg β^cond) of the ^241Am complex: pH 1.3, I = 0.1 M NaCl, 25°C, 0.1 M HDEHP in dodecane
In short: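 Tracer ^241Am (16.7 MBq L-1) was partitioned between the organic and aqueous phases, with ligand at 0.05–100 µM in the aqueous phase. Samples were vortexed, shaken for 60 min, and centrifuged (10,000×g, 10 min). Both phases were gamma-counted (40–80 keV window), in triplicate. D0 came from a ligand-free aqueous phase. lg β^cond was obtained from a linear fit of […] against ligand concentration, and formation constants were then derived using the pKa values.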

[3] = Competitive binding of ^241Am in rat plasma; details: 3 nM ^241Am nitrate, 37°C; for logistic equation parameter a (slope) / logistic equation parameter b (inflection point) / logistic equation parameter c (asymptote, fraction of bound ^241Am): estimate ± 95% conf. interval
In short: (§1)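 Ligand stocks were in 10 mM sodium phosphate, pH 7.4, and added to plasma at 0.5–750 µM final, with ^241Am nitrate (stock in 1 M HCl). Samples were incubated at 37°C with mild agitation, then protein-bound Am was removed on a 3K ultrafilter (14,000×g, 30 min). Ligand-bound and cationic Am in the filtrate were separated on strong cation-exchange spin columns, and each fraction was gamma-counted (40–80 keV). Bound fraction was fitted against log concentration by logistic Gauss-Newton regression, and EC50 was taken at half of the asymptote.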

[4] = Competitive binding of ^241Am in beagle plasma; details: 3 nM ^241Am nitrate, 37°C; for logistic equation parameter a (slope) / logistic equation parameter b (inflection point) / logistic equation parameter c (asymptote, fraction of bound ^241Am): estimate ± 95% conf. interval
In short: as §1

[5] = Competitive binding of ^241Am in human plasma; details: for EC50 / EC90 / logistic equation parameter a (slope) / logistic equation parameter b (inflection point) / logistic equation parameter c (asymptote, fraction of bound ^241Am): human plasma, 3 nM ^241Am nitrate, 37°C; for logistic equation parameter a (slope) / logistic equation parameter b (inflection point) / logistic equation parameter c (asymptote, fraction of bound ^241Am): estimate ± 95% conf. interval
In short: as §1

[6] = reported for DTPA; cited from earlier work
[7] = oral; ref Volf, 1984; cited from earlier work
[8] = ref Martell, 1982; cited from earlier work
[9] = Pharmacokinetics of C2E2 in beagle dogs; format: in vivo
In short: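 Dogs were 8–10 months old and weighed 10.1–12.0 kg. They were fasted overnight and dosed by gavage (12.05 mg mL-1 solution), with food returned about 2 h later. Jugular blood was drawn pre-dose and at 0.5–24 h into fluoride/oxalate tubes. Plasma was acidified with 20% formic acid and stored at –80 °C. Analysis was by LC/MS/MS with ^13C internal standards; the acid metabolite was measured as its Fe(III) complex in negative-ion mode. Data were fitted to a two-compartment model.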

[10] = format: in vivo, beagle; details: beagles, 100 mg kg^−1 oral C2E2
[11] = 100 mg kg^−1 oral, two-compartment model

Row | Compound | stability constant (log K) of the americium complex [1] | pKa1 (Ionization) | pKa2 (Ionization) | calculated formation constant (log K) of the ^241Am-ligand complex [2] | conditional stability constant (lg β^cond) of the ^241Am complex [2] | EC50 [3] [µM] | EC90 [3] [µM] | logistic equation parameter a (slope) [3] | logistic equation parameter b (inflection point) [3] | logistic equation parameter c (asymptote, fraction of bound ^241Am) [3] | EC50 [4] [µM] | EC90 [4] [µM] | logistic equation parameter a (slope) [4] | logistic equation parameter b (inflection point) [4] | logistic equation parameter c (asymptote, fraction of bound ^241Am) [4] | EC50 [5] [µM] | EC90 [5] [µM] | logistic equation parameter a (slope) [5] | logistic equation parameter b (inflection point) [5] | logistic equation parameter c (asymptote, fraction of bound ^241Am) [5] | further results
1 | O=C(O)CC(O)(CC(=O)O)C(=O)O [citrate] | 8.6 | – | – | – | – | – | – | – | – | – | – | – | – | – | – | – | – | – | – | – | –
2 | CCOC(=O)CN(CCN(CCN(CC(=O)O)CC(=O)O)CC(=O)O)CC(=O)O [C2E1, monoethyl ester of DTPA] | – | 9.63 ± 0.03 | 6.35 ± 0.38 | 21.7 ± 0.5 | 2.46 | 25.5 | 60.1 | 0.06 ± 0.01 | 25.50 ± 3.36 | 45.74 ± 1.51 | 2.02 | 5.87 | 0.57 ± 0.13 | 2.02 ± 0.38 | 61.69 ± 1.4 | 5.26 | 19 | 0.16 ± 0.03 | 5.26 ± 0.74 | 55.22 ± 1.06 | pKa3 (Ionization): 2.99 ± 0.05; pKa4 (Ionization): 1.72 ± 1.5; pKa5 (Ionization): 1.18 ± 0.45; pKa6 (Ionization): < 1.5; pKa7 (Ionization): < 1.5
3 | transferrin: plasma protein that binds about 30% of the total ^241Am | 10.4 | – | – | – | – | – | – | – | – | – | – | – | – | – | – | – | – | – | – | – | –
4 | O=C(O)CN(CCN(CC(=O)O)CC(=O)O)CCN(CC(=O)O)CC(=O)O [DTPA, Diethylenetriaminepentaacetic acid, reference compound] | – | – | – | 25.4 ± 0.3 | 2.70 | 5.36 | 12.4 | 0.31 ± 0.03 | 5.36 ± 0.43 | 35.69 ± 0.85 | 1.08 | 2.25 | 1.87 ± 0.69 | 1.08 ± 0.18 | 54.75 ± 2.16 | 2.82 | 5.05 | 0.98 ± 0.13 | 2.82 ± 0.30 | 55.88 ± 1.40 | pKa1 [6]: 10.51 ± 0.01; pKa2 [6]: 8.54 ± 0.02; pKa3 [6]: 4.31 ± 0.02; pKa4 [6]: 2.55 ± 0.05; pKa5 [6]: 1.80 ± 0.05; pKa6 [6]: 1.60 ± 0.15; pKa7 [6]: 1.45 ± 0.15; bioavailability [7]: ~ 3%; stability constant (log K) with iron [8]: 28.0
5 | O=[N+]([O-])O [nitrate] | – | – | – | – | – | – | – | – | – | – | – | – | – | – | – | – | – | – | – | – | affinity for americium (log K) ([1]; ref Silva and OECD Nuclear Energy Agency., 1995): 1.3
6 | CCOC(=O)CN(CCN(CCN(CC(=O)O)CC(=O)OCC)CC(=O)O)CC(=O)O [C2E2, DTPA diethyl ester] | – | 9.40 ± 0.02 | 4.68 ± 0.02 | 19.6 and 19.6 ± 0.2 | 1.36 | 46.2 | 101 | 0.04 ± 0.00 | 46.17 ± 3.43 | 54.62 ± 1.58 | 4.91 | 10.8 | 0.37 ± 0.02 | 4.91 ± 0.18 | 64.79 ± 0.50 | 8.87 | 18.4 | 0.23 ± 0.04 | 8.87 ± 0.80 | 60.29 ± 1.25 | pKa3 (Ionization): 3.52 ± 0.03; pKa4 (Ionization): 1.87 ± 0.05; pKa5 (Ionization): 1.76 ± 0.05; pKa6 (Ionization): 1.45 ± 0.09; stability of the ^241Am complex lower than that of the DTPA-^241Am complex [2]: 6 log units; strength of americium binding relative to the strongest ligand in the plasma ([2]; compared with the americium-transferrin complex): nine orders of magnitude higher; difference between concentration required for chelation in humans and dogs ([5]; human vs dog plasma): less than 2 fold; difference between concentration required for chelation in humans and rats ([5]; human vs rat plasma): greater than 5 fold; fraction of the absorbed dose metabolized to C2E1 or DTPA ([9]; 100 mg kg^−1 oral): ~ 2%; difference between AUC0–24 of males and females ([9]; 100 mg kg^−1 oral, two males and two females): no significant difference; elimination half-life from the first compartment [9, 11]: 0.69 h; elimination half-life from the second compartment [9, 11]: 6.66 h; time to peak plasma concentration after administration ([9]; single 100 mg kg^−1 oral gavage): 1 h; time plasma concentration is above the 50% maximal binding threshold [10]: 4.7 h
